Active and inactive are the calls of the source. No cut-off for these calls is given here.
Experiments:
[1] = tested on: RS4-11; test: Antiproliferative activity against human RS4-11 cells assessed as cell growth inhibition incubated for 72 hrs by resazurin dye based analysis; assay type: functional
Procedure, shortened: (§1)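 Cells seeded at 2000/well, treated 24 h later with compounds in a 6-point 2-fold dose series, duplicate wells, two independent experiments. After 72 h, resazurin was added at 44 µM final for 3 h at 37 °C and fluorescence was read at 590 nm. Viability was normalized to 1 µM bortezomib (positive) and 0.5% DMSO (negative) controls. GI50 is the mean ± SEM of dose-response curves.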

[2] = tested on: A549; test: Antiproliferative activity against human A549 cells assessed as cell growth inhibition incubated for 72 hrs by resazurin dye based analysis; assay type: functional; procedure, shortened: as §1
[3] = tested on: HD-MB03; test: Antiproliferative activity against human HD-MB03 cells assessed as cell growth inhibition incubated for 72 hrs by resazurin dye based analysis; assay type: functional; procedure, shortened: as §1
[4] = molecular target: T1, BAG family molecular chaperone regulator 3 (Homo sapiens, UniProt O95817); test: Binding affinity to CM4 sensorchip immobilized C-terminal His tagged human BAG3 transfected in HEK293T cells at 50 uM by SPR analysis
T1 sequence (O95817 whole entry): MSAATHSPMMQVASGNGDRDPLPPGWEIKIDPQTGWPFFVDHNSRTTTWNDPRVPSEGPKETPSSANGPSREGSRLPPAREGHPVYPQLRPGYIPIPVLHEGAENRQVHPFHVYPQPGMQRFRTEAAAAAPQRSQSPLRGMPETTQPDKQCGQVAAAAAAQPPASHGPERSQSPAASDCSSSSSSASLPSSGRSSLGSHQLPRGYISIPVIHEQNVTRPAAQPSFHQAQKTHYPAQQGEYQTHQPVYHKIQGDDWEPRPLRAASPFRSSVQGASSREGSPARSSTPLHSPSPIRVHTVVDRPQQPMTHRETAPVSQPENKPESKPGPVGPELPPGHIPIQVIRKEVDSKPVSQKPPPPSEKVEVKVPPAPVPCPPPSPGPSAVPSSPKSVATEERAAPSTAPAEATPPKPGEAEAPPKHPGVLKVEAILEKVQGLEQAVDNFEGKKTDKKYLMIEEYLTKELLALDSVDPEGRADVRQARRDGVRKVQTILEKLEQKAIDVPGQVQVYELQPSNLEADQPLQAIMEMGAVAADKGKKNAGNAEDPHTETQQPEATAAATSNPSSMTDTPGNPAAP
Procedure, shortened: (§2)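 SPR screen on BAG3-His amine-coupled to a CM4 chip at 60 µg/mL in pH 2.8 acetate. Compound at 50 µM in PBS with 5% DMSO and 0.05% P20 was injected for 90 s at 30 µL/min, then washed. Chip regenerated with 10 mM glycine pH 3. Bound RU read at equilibrium against a void flow cell; 3–10 repeats, mean ± SEM.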

[5] = molecular target: T1, BAG family molecular chaperone regulator 3; test: Binding affinity to CM4 sensorchip immobilized glycosylated C-terminal His tagged human BAG3 transfected in HEK293T cells assessed as dissociation constant by SPR analysis
Procedure, shortened: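 SPR single-cycle kinetics on CM4-immobilized HEK-293T-expressed BAG3-His. Increasing compound concentrations in PBS with 5% DMSO and 0.05% P20 were injected at 30 µL/min without regeneration between injections, with blank subtraction. Kd from steady-state analysis, reported as mean ± SEM and compared by Student t-test.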

[6] = molecular target: T1, BAG family molecular chaperone regulator 3; test: Binding affinity to CM4 sensorchip immobilized C-terminal His tagged human BAG3 transfected in HEK293T cells assessed as binding capacity at 50 uM by SPR analysis; procedure, shortened: as §2
[7] = Cytotoxicity against resting human PBMC cells assessed as cell growth inhibition incubated for 72 hrs by MTT assay; assay type: toxicity, cell-based
[8] = Cytotoxicity against PHA stimulated human PBMC cells assessed as cell growth inhibition incubated for 72 hrs by MTT assay; assay type: toxicity, cell-based
[9] = molecular target: T1, BAG family molecular chaperone regulator 3; test: Binding affinity to C-terminal His tagged human BAG3 transfected in HEK293T cells assessed as intermolecular nuclear overhauser effect mediated protein magnetization at 125 uM by waterLOGSY experiment; assay type: cell-based
Procedure, shortened: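 Ligand-observed NMR in 50 mM sodium phosphate pH 7.8, 150 mM NaCl, 0.04% NaN3, 1.3% DMSO-d6, 5% D2O. Compound at 125 µM with 5 µM BAG3-His (HEK-293T expressed, purified by IMAC and SEC), each also run without protein. WaterLOGSY used 240 scans, 1.5 s mixing and water inversion at 4.7 ppm. STD used 256 scans with protein saturation at 0.4 ppm.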

| SMILES | GI50 [1] [µM] | GI50 [2] [µM] | GI50 [3] [µM] | Activity [4] | Kd [5] [µM] | Activity [6] [RU] | GI50 at 72 h [7] [µM] | GI50 at 72 h [8] [µM] | Activity [9] |
| --- | --- | --- | --- | --- | --- | --- | --- | --- | --- |
| CCOC(=O)CN1C(=O)S/C(=C\c2ccc(O)cc2)C1=O | > 100 | > 100 | 29.5 | inactive | – | – | – | – | – |
| CCOC(=O)CN1C(=O)S/C(=C\c2ccc(F)cc2)C1=O | > 100 | > 100 | 34.7 | inactive | – | – | – | – | – |
| CCOC(=O)CN1C(=O)SC(Cc2ccc(O)c(O)c2)C1=O (stereo unspecified) | 27.6 | > 100 | 49 | inactive | – | – | – | – | – |
| O=C(CN1C(=O)S/C(=C\c2ccc(O)c(O)c2)C1=O)N1CCOCC1 | 24.8 | 49.4 | 33.1 | – | 152 | > 5 | – | – | – |
| CCOC(=O)Cc1csc(Oc2ccc(O)cc2)n1 | > 100 | > 100 | > 100 | – | – | < 5 | – | – | – |
| CCOC(=O)CN1C(=O)S/C(=C\c2ccc(OC)c(OC)c2)C1=O | > 100 | > 100 | 45 | inactive | – | – | – | – | – |
| CCOC(=O)CN1C(=O)S/C(=C\c2ccc(Cl)c(Cl)c2)C1=O | > 100 | > 100 | > 100 | inactive | – | – | – | – | – |
| CCOC(=O)CN1C(=O)S/C(=C\c2ccc(OC)nc2)C1=O | > 100 | > 100 | 41.1 | inactive | – | – | – | – | – |
| CCOC(=O)CN1C(=O)S/C(=C\c2ccc3c(c2)OCCO3)C1=O | > 100 | > 100 | > 100 | inactive | – | – | – | – | – |
| CCOC(=O)CN1C(=O)S/C(=C\c2ccc(O)c(O)c2)C1=O | 6.4 | 42.5 | 14.8 | – | 233 | – | > 100 | > 100 | Active |
| CCOC(=O)C(C)N1C(=O)/C(=C/c2ccc(O)c(O)c2)N(C)C1=O (stereo unspecified) | 17.8 | 52.6 | 53.3 | inactive | – | – | – | – | – |
| CCOC(=O)CN1C(=O)S/C(=C\c2ccc(O)c(F)c2)C1=O | > 100 | > 100 | 58.3 | inactive | – | – | – | – | – |
| CS(=O)(=O)Nc1ccc(/C=C2\SC(=O)N(CC(=O)N3CCOCC3)C2=O)cc1 | 12.4 | 47.7 | 47.4 | inactive | – | – | – | – | – |
| O=C(O)CN1C(=O)S/C(=C\c2ccc(O)c(O)c2)C1=O | > 100 | > 100 | > 100 | inactive | – | – | – | – | – |
| O=C1OCCC1N1C(=O)S/C(=C\c2ccc(O)c(O)c2)C1=O (stereo unspecified) | 18.1 | 50.2 | 20.7 | – | – | < 5 | – | – | – |
| CCOC(=O)CN1C(=O)S/C(=C(/C)c2ccc(O)c(O)c2)C1=O | 7.25 | 44.2 | 6.4 | inactive | – | – | – | – | – |
| CN(C)C(=O)CN1C(=O)S/C(=C\c2ccc(O)c(O)c2)C1=O | 25.6 | 48.3 | 36.4 | inactive | – | – | – | – | – |
| CCOC(=O)CN1C(=O)S/C(=C\c2cccc(O)c2)C1=O | 55 | > 100 | 40.7 | inactive | – | – | – | – | – |
| O=C(CN1C(=O)S/C(=C\c2cc(Cl)c(O)c(Cl)c2)C1=O)N1CCOCC1 | > 100 | > 100 | > 100 | inactive | – | – | – | – | – |
| CCOCCN1C(=O)S/C(=C\c2ccc(O)c(O)c2)C1=O | 6.1 | 34.3 | 17.8 | inactive | – | – | – | – | – |
| O=C(CN1C(=O)S/C(=C\c2ccc(O)c(O)c2)C1=O)OCc1ccccc1 | – | – | – | inactive | – | – | – | – | – |
| CCNC(=O)C(C)N1C(=O)S/C(=C\c2ccc(O)c(O)c2)C1=O (racemic) | 24.8 | 70.9 | 53.1 | inactive | – | – | – | – | – |

| SMILES | GI50 [1] [µM] | GI50 [2] [µM] | GI50 [3] [µM] | Activity [4] | Kd [5] [µM] | Activity [6] [RU] | GI50 at 72 h [7] [µM] | GI50 at 72 h [8] [µM] | Activity [9] |
| --- | --- | --- | --- | --- | --- | --- | --- | --- | --- |
| CCOC(=O)C(C)N1C(=O)S/C(=C\c2ccc(O)nc2)C1=O (racemic) | > 100 | > 100 | > 100 | inactive | – | – | – | – | – |
| CCOC(=O)C(C)N1C(=O)S/C(=C\c2ccc(Cl)c(O)c2)C1=O (racemic) | 60.6 | > 100 | 5.26 | – | – | < 5 | – | – | – |
| CCOC(=O)C(CC)N1C(=O)S/C(=C\c2ccc(O)c(O)c2)C1=O (racemic) | 5.13 | 29.3 | 11.7 | – | – | > 5 | – | – | – |
| CC(C(=O)N1CCOCC1)N1C(=O)S/C(=C\c2ccc(N3CCCC3)cc2)C1=O (racemic) | 5.2 | 69 | 7.4 | – | – | < 5 | – | – | – |
| CCOC(=O)C(C)N1C(=O)S/C(=C\c2cc(F)c(O)c(F)c2)C1=O (racemic) | > 100 | > 100 | > 100 | inactive | – | – | – | – | – |
| CCOC(=O)C(C1CC1)N1C(=O)S/C(=C\c2ccc(O)c(O)c2)C1=O (racemic) | 6.83 | 28.1 | 15.5 | – | 204 | > 5 | – | – | – |
| CCOC(=O)C(C)N1C(=O)S/C(=C\c2ccc3c(c2)NC(=O)CO3)C1=O (racemic) | 28.1 | > 100 | 40.7 | inactive | – | – | – | – | – |
| CC(C(=O)N1CCC2(CC1)OCCO2)N1C(=O)S/C(=C\c2ccc(O)c(O)c2)C1=O (racemic) | 13.4 | 44.1 | 31.4 | – | – | < 5 | – | – | – |
| CCOC(=O)C(C)N1C(=O)S/C(=C\c2ccc(O)c(Cl)c2)C1=O (racemic) | 38.1 | 49.4 | 26.5 | inactive | – | – | – | – | – |
| CCOC(=O)C(c1ccccc1)N1C(=O)S/C(=C\c2ccc(O)c(O)c2)C1=O (racemic) | 9.53 | 33.3 | 17.6 | – | 366 | > 5 | – | – | – |
| CC(C(=O)N1CCCCC1)N1C(=O)S/C(=C\c2ccc(O)c(O)c2)C1=O (racemic) | 8.6 | 29.4 | 13.9 | – | 150 | > 5 | – | – | – |
| CCOC(=O)C(C)N1C(=O)S/C(=C\c2ccc3cn[nH]c3c2)C1=O (racemic) | 17.8 | 57.5 | 26.3 | – | – | < 5 | – | – | – |
| CC(C(=O)N1CC2(COC2)C1)N1C(=O)S/C(=C\c2ccc(O)c(O)c2)C1=O (racemic) | > 100 | > 100 | > 100 | inactive | – | – | – | – | – |
| CCOC(=O)C(C)N1C(=O)S/C(=C\c2ccc(O)c(O)c2)C1=O (racemic) | 5.1 | 32.5 | 25.3 | – | 286 | > 5 | – | – | – |
| CCOC(=O)C(C)N1C(=O)S/C(=C\c2ccc3[nH]ncc3c2)C1=O (racemic) | 50.5 | 68 | 28.3 | – | – | < 5 | – | – | – |
| CCOC(=O)C(C)N1C(=O)S/C(=C\c2ccc3[nH]cnc3c2)C1=O (racemic) | > 100 | > 100 | 42.5 | – | 198 | > 5 | – | – | – |
| CCOC(=O)C(C)N1C(=O)S/C(=C\c2ccc(F)c(O)c2)C1=O (racemic) | > 100 | > 100 | > 100 | inactive | – | – | – | – | – |
| CCOC(=O)C(C)N1C(=O)N/C(=C\c2ccc(O)c(O)c2)C1=O (racemic) | 11.9 | 54.1 | 16.9 | inactive | – | – | – | – | – |
| CC(C(=O)N1CCOCC1)N1C(=O)S/C(=C\c2ccc(N3CCOCC3)cc2)C1=O (racemic) | > 100 | > 100 | > 100 | – | – | < 5 | – | – | – |
| CC(C(=O)N1CCOCC1)N1C(=O)S/C(=C\c2ccc(O)c(O)c2)C1=O (racemic) | 14.1 | 47.9 | 48.7 | inactive | – | – | – | – | – |
| CCOC(=O)C(C)N1C(=O)S/C(=C\c2cc(Cl)c(O)c(Cl)c2)C1=O (racemic) | 47.2 | 72.5 | 45.6 | – | – | < 5 | – | – | – |
| CCOC(=O)C(C)N1C(=O)S/C(=C\c2ccc(NS(C)(=O)=O)cc2)C1=O (racemic) | 50.3 | > 100 | 17.6 | – | – | – | – | – | – |

— ChEMBL document CHEMBL5335790, “Design, synthesis and biological evaluation of novel 2,4-thiazolidinedione derivatives able to target the human BAG3 protein” (Eur J Med Chem, 2023)
